Reference: ChEMBL document CHEMBL1629563, “Pharmacokinetic and safety evaluation of BILR 355, a second-generation nonnucleoside reverse transcriptase inhibitor, in healthy volunteers” (Antimicrob Agents Chemother, 2008)

Columns and labels:
Homo sapiens [1] = assay: Toxicity in healthy human assessed as occurrence of nausea at 75 mg, po administered as single dose relative to control; format: organism-based; settings: in vivo
Homo sapiens [2] = assay: Toxicity in healthy human assessed as occurrence of maculopapular rash at 100 mg, po administered as single dose relative to control; format: organism-based; settings: in vivo
Homo sapiens [3] = assay: Toxicity in healthy human assessed as occurrence of frequent bowel movements at 5 mg, po administered as single dose relative to control; format: organism-based; settings: in vivo
Homo sapiens [4] = assay: Toxicity in healthy human assessed as occurrence of frequent bowel movements at 12.5 mg, po administered as single dose relative to control; format: organism-based; settings: in vivo
[5] = Mean residence time in healthy human at 50 mg, po administered as single dose coadministered with 100 mg of ritonavir; format: ADME, organism-based; settings: in vivo
[6] = Apparent volume of distribution in terminal phase in healthy human at 12.5 mg, po administered as single dose coadministered with 100 mg of ritonavir; format: ADME, organism-based; settings: in vivo, read-out: Vz/F
Method in brief: (§1)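 Healthy male volunteers, fasted overnight, got one oral dose of BILR 355 in PEG solution with 200 ml water. Ritonavir 100 mg was given 10 h before and again with the dose. Plasma was sampled (EDTA) from predose to 144 h and assayed by validated LC-MS/MS. Cmax and Vz/F came from noncompartmental analysis. Vss/F = CL/F·(MRTp.o. − 1/Ka), with Ka from compartmental modelling.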

[7] = Apparent volume of distribution in terminal phase in healthy human at 37.5 mg, po administered as single dose coadministered with 100 mg of ritonavir; format: ADME, organism-based; settings: in vivo, read-out: Vz/F; method in brief: as §1
[8] = Renal clearance in healthy human at 5 mg, po administered as single dose coadministered with 100 mg of ritonavir by high-pressure liquid chromatography-tandem mass spectrometry/mass spectrometry method; format: ADME, organism-based, Kidney; settings: in vivo, read-out: CL_renal (converted)
[9] = Renal clearance in healthy human at 12.5 mg, po administered as single dose coadministered with 100 mg of ritonavir by high-pressure liquid chromatography-tandem mass spectrometry/mass spectrometry method; format: ADME, organism-based, Kidney; settings: in vivo, read-out: CL_renal (converted)
[10] = Renal clearance in healthy human at 87.5 mg, po administered as single dose coadministered with 100 mg of ritonavir by high-pressure liquid chromatography-tandem mass spectrometry/mass spectrometry method; format: ADME, organism-based, Kidney; settings: in vivo, read-out: CL_renal (converted)
Method in brief: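 Healthy male volunteers, fasted overnight, got one oral dose in PEG solution with 200 ml water. Ritonavir 100 mg was given 10 h before and again with the dose. Urine was collected quantitatively over 0–6, 6–24 and 24–72 h and stored at −20°C, then assayed by validated HPLC-MS/MS. CLR = amount excreted unchanged over an interval / plasma AUC over the same interval.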

[11] = Drug excretion in healthy human urine assessed as unchanged drug at 25 mg, po administered as single dose coadministered with 100 mg of ritonavir by high-pressure liquid chromatography-tandem mass spectrometry/mass spectrometry method; format: ADME, organism-based; settings: read-out: Drug uptake
Method in brief: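 Ritonavir 100 mg was given 10 h before and with one oral dose of BILR 355 in PEG solution. Urine was collected by weight as predose blank, then 0-6, 6-24 and 24-72 h, stored at −20°C and assayed by LC-MS/MS. fe = unchanged drug excreted (Ae) as a percentage of dose. Line 50: high-fat breakfast 30 min before dosing.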

Homo sapiens [12] = assay: Toxicity in healthy human assessed as occurrence of diarrhea at 25 mg, po administered as single dose coadministered with 100 mg of ritonavir; format: organism-based; settings: in vivo
Homo sapiens [13] = assay: Toxicity in healthy human assessed as occurrence of maculopapular rash at 75 mg, po administered as single dose coadministered with 100 mg of ritonavir; format: organism-based; settings: in vivo
[14] = AUC (0 to last) in healthy human at 12.5 mg, po administered as single dose; format: ADME, organism-based; set-up: dose 12.5 mg, route oral, time 0 - last; settings: plasma
Method in brief: (§2)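 Healthy male volunteers, six active plus two placebo per dose group, single oral dose in PEG solution with 200 ml water after overnight fast; breakfast 60 to 90 min post-dose. EDTA plasma sampled predose to 144 h. Assayed by validated LC-MS/MS after protein precipitation. Noncompartmental analysis, AUC by linear up/log down trapezoidal rule; Vss = CL/F·(MRTp.o. − 1/Ka).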

Homo sapiens [15] = assay: Toxicity in healthy human assessed as occurrence of abdominal pain at 1 mg, po administered as single dose relative to control; format: organism-based, Abdomen; settings: in vivo
Homo sapiens [16] = assay: Toxicity in healthy human assessed as occurrence of abdominal pain at 12.5 mg, po administered as single dose relative to control; format: organism-based, Abdomen; settings: in vivo
[17] = Mean residence time in healthy human at 100 mg, po administered as single dose; format: ADME, organism-based; settings: in vivo
[18] = Apparent volume of distribution at steady state in healthy human at 75 mg, po administered as single dose; format: ADME, organism-based; settings: in vivo, read-out: Vss/F
Method in brief: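 Single fasting oral dose of BILR 355 in PEG solution with 200 ml tap water, given to healthy males. Standard breakfast came 60-90 min after the dose. EDTA plasma was sampled predose to 144 h, stored below −18°C and assayed by LC-MS/MS after protein precipitation. Noncompartmental analysis gave Vz/F. Vss/F = CL/F·(MRTp.o. − 1/Ka), with Ka from compartmental modelling.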

[19] = Apparent volume of distribution at steady state in healthy human at 100 mg, po administered as single dose; format: ADME, organism-based; settings: in vivo, read-out: Vss/F; method in brief: as §2
[20] = Drug excretion in healthy human urine assessed as unchanged drug in healthy human at 12.5 mg, po administered as single dose by high-pressure liquid chromatography-tandem mass spectrometry/mass spectrometry method; format: ADME, organism-based; settings: read-out: Drug uptake
Method in brief: (§3)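 Urine was collected by weight after one oral dose of BILR 355 in PEG solution in fasted healthy males. Intervals were predose blank, 0-6, 6-24 and 24-72 h, with the bladder voided before each. Aliquots were stored at −20°C and assayed by LC-MS/MS. fe = amount of unchanged drug excreted (Ae) as a percentage of the administered dose.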

[21] = Drug excretion in healthy human urine assessed as unchanged drug at 50 mg, po administered as single dose by high-pressure liquid chromatography-tandem mass spectrometry/mass spectrometry method; format: ADME, organism-based; settings: read-out: Drug uptake; method in brief: as §3
[22] = AUC (0 to infinity) in healthy human at 25 mg, po administered as single dose coadministered with 100 mg of ritonavir; format: ADME, organism-based; set-up: dose 25 mg, route oral, time infinity; settings: plasma
Method in brief: (§4)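 Healthy male volunteers, fasted. Ritonavir 100 mg given 10 h before and again together with single oral BILR 355 in PEG solution. EDTA plasma sampled predose to 144 h. LC-MS/MS assay after protein precipitation. Noncompartmental analysis, AUC by linear up/log down trapezoidal rule; Vss = CL/F·(MRTp.o. − 1/Ka).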

[23] = AUC (0 to infinity) in healthy human at 62.5 mg, po administered as single dose coadministered with 100 mg of ritonavir; format: ADME, organism-based; set-up: dose 62.5 mg, time infinity, route oral; settings: plasma; method in brief: as §4
[24] = AUC (0 to last) in healthy human at 50 mg, po administered as single dose coadministered with 100 mg of ritonavir; format: ADME, organism-based; set-up: dose 50 mg, time 0 - last, route oral; settings: plasma; method in brief: as §4
[25] = AUC (0 to last) in healthy human at 62.5 mg, po administered as single dose coadministered with 100 mg of ritonavir; format: ADME, organism-based; set-up: dose 62.5 mg, time 0 - last, route oral; settings: plasma; method in brief: as §4
[26] = Tmax in healthy human at 50 mg, po administered as single dose coadministered with 100 mg of ritonavir; format: ADME, organism-based; settings: in vivo
[27] = Half life in healthy human at 25 mg, po administered as single dose coadministered with 100 mg of ritonavir; format: ADME, organism-based; settings: in vivo
Homo sapiens [28] = assay: Toxicity in healthy human assessed as occurrence of headache at 12.5 mg, po administered as single dose relative to control; format: organism-based; settings: in vivo

MRT [5]: 16.7 h | Vd/F [6]: 149 L | Vd/F [7]: 104 L | CL renal [8]: 6.03 mL/min | CL renal [9]: 7.3 mL/min | CL renal [10]: 8.2 mL/min | dose excreted [11]: 6.62% | AUC(0-t) [14]: 56.2 ng·h/mL | MRT [17]: 2.23 h | Vd/F [18]: 608 L | Vd/F [19]: 163 L | dose excreted [20]: 0.212% | dose excreted [21]: 0.485% | AUC(0-inf) [22]: 4340 ng·h/mL | AUC(0-inf) [23]: 7630 ng·h/mL | AUC(0-t) [24]: 6540 ng·h/mL | AUC(0-t) [25]: 7480 ng·h/mL | Tmax [26]: 0.958 h | half-life [27]: 11.5 h
Structure (SMILES): CCN1c2ncc(CCOc3cc[n+]([O-])c4ccccc34)cc2C(=O)N(C)c2cccnc21 [BILR 355]
Activity (Homo sapiens [1]): 0% | Activity (Homo sapiens [2]): 0% | Activity (Homo sapiens [3]): 0% | Activity (Homo sapiens [4]): 0% | Activity (Homo sapiens [12]): 0% | Activity (Homo sapiens [13]): 0% | Activity (Homo sapiens [15]): 0% | Activity (Homo sapiens [16]): 0% | Activity (Homo sapiens [28]): 0%
